The source made the active and inactive calls. The rule behind the calls is not given here.
Columns and labels:
[1] = molecular target: T1, Peroxisome proliferator-activated receptor alpha (Homo sapiens, UniProt Q07869); experiment: Agonist activity at human PPARalpha expressed in MCF7 cells co-transfected CPTI DR1-type RE after 16 hrs by luciferase reporter gene assay; type: functional, cell-based
T1 sequence (Q07869 whole entry): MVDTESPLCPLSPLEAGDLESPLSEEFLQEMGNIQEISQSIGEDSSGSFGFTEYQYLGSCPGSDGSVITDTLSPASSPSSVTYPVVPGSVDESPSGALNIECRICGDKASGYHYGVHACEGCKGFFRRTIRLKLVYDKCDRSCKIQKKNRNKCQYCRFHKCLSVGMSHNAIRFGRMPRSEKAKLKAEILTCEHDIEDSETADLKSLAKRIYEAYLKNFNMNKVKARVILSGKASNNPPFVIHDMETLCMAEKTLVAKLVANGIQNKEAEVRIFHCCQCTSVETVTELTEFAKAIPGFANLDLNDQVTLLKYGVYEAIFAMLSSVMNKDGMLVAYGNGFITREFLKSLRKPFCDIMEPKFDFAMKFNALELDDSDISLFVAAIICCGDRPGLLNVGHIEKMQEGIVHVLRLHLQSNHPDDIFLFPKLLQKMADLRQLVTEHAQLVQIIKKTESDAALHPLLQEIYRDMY
Method in brief: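 Luciferase reporter assay in extracts of MCF-7 cells transiently transfected with a reporter carrying four copies of the human CPTI DR1-type response element, plus PPARα, RXRα and NCoR expression vectors. Cells treated 16 h with compounds at 10 μM, DMSO as solvent control. Mean of at least three experiments with SD; two-tailed paired Student's t-test against solvent.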

[2] = molecular target: T1, Peroxisome proliferator-activated receptor alpha; experiment: Agonist activity at human PPARalpha expressed in MCF7 cells co-transfected CPTI DR1-type RE after 6 hrs by luciferase reporter gene assay; type: functional, cell-based
Method in brief: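 Luciferase reporter assay in extracts of MCF-7 cells transiently transfected with a human CPTI DR1-type response element reporter (four copies), plus PPARα, RXRα and NCoR vectors. Cells exposed 6 h to compounds at 10 μM, DMSO as solvent control. Basal and ligand-induced activity recorded.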

Cannabinoid receptor 1 = Cannabinoid receptor 1 (Homo sapiens, UniProt P21554); experiment: Displacement of [3H]-CP55940 from CB1 receptor after 90 mins by liquid scintillation counting
[3] = molecular target: Cannabinoid receptor 2 (Homo sapiens) (UniProt P34972); experiment: Displacement of [3H]-CP55940 from CB2 receptor after 90 mins by liquid scintillation counting
[4] = molecular target: Cannabinoid receptor 1 (Mus musculus) (UniProt P47746); experiment: Agonist activity at CB1 receptor in ICR mouse vas deferens assessed as inhibition of amplitude of electrically-stimulated muscle contraction at 10^-7 to 1.8 x 10^-5 M relative to control; type: functional, tissue-based
Method in brief: (§1)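 Mouse vas deferens, electrically stimulated nerve-smooth muscle preparation. Compounds tested at 10^-7 to 1.8 × 10^-5 M for effects on the nonstimulated basal recording and on the amplitude of electrically evoked contractions. Read-out was % inhibition of evoked contraction compared with vehicle.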

[5] = molecular target: Cannabinoid receptor 1 (Mus musculus) (UniProt P47746); experiment: Antagonist activity at CB1 receptor in ICR mouse vas deferens assessed as inhibition of ACEA-stimulated electrically-induced muscle contraction at 10^-6 M; type: functional, tissue-based
Method in brief: (§2)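 Mouse vas deferens under electrical stimulation. Tissues were preincubated with compound at 10^-6 or 2 × 10^-6 M, then increasing concentrations of the CB1 agonist ACEA were added. Mean ± SEM, n = 6–8.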

[6] = molecular target: Cannabinoid receptor 1 (Mus musculus) (UniProt P47746); experiment: Antagonist activity at CB1 receptor in ICR mouse vas deferens assessed as inhibition of ACEA-stimulated electrically-induced muscle contraction at 2 x 10^-6 M; type: functional, tissue-based; method in brief: as §2
[7] = molecular target: Cannabinoid receptor 2 (Mus musculus) (UniProt P47936); experiment: Antagonist activity at CB2 receptor in ICR mouse vas deferens assessed as inhibition of JWH-015-stimulated electrically-induced muscle contraction; type: functional, tissue-based
[8] = molecular target: Cannabinoid receptor 1 (Mus musculus) (UniProt P47746); experiment: Agonist activity at CB1 receptor in ICR mouse vas deferens assessed as effect on amplitude of nonstimulated muscle contraction at 10^-7 to 1.8 x 10^-5 M relative to control; type: functional, tissue-based; method in brief: as §1
Rattus norvegicus = experiment: Inhibition of food intake in Wistar rat at 0.03 to 3 mg/kg, ip after 30 to 240 mins; type: functional, organism-based

Sequence of Cannabinoid receptor 1 (P21554 whole entry): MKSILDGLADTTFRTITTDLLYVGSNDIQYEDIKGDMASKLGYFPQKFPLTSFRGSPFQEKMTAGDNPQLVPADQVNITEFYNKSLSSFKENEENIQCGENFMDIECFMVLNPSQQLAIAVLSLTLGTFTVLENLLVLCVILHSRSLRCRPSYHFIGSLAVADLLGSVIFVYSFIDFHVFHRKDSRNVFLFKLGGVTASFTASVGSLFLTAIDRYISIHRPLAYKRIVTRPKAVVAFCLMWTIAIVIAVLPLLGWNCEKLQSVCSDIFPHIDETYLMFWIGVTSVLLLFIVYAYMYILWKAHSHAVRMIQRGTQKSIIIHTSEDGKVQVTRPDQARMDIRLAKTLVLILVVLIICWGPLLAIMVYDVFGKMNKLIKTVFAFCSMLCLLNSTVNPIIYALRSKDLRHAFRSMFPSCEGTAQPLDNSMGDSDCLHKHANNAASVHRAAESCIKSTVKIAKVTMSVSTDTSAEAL
Sequence of Cannabinoid receptor 1 (Mus musculus) (P47746 whole entry): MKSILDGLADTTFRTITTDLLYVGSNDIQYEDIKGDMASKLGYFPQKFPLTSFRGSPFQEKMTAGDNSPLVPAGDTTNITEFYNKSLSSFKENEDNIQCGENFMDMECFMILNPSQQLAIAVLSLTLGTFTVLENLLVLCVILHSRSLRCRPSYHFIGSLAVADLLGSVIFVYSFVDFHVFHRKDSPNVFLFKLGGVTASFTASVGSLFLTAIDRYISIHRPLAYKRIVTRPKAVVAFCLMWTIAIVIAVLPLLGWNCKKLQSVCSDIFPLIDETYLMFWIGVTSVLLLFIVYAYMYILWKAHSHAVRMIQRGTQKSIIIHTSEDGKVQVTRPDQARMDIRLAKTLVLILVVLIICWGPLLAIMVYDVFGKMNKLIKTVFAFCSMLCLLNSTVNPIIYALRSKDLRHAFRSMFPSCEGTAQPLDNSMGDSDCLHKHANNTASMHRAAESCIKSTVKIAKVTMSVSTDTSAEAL
Sequence of Cannabinoid receptor 2 (Mus musculus) (P47936 whole entry): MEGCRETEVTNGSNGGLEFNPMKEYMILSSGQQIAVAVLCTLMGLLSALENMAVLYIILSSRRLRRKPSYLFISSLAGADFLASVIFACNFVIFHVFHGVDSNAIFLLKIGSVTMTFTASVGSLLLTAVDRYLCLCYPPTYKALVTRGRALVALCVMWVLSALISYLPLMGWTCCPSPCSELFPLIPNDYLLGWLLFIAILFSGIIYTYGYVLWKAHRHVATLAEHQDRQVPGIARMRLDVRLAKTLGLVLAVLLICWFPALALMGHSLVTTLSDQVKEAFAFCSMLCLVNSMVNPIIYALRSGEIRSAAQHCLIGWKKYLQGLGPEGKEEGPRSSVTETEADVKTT
Sequence of Cannabinoid receptor 2 (Homo sapiens) (P34972 whole entry): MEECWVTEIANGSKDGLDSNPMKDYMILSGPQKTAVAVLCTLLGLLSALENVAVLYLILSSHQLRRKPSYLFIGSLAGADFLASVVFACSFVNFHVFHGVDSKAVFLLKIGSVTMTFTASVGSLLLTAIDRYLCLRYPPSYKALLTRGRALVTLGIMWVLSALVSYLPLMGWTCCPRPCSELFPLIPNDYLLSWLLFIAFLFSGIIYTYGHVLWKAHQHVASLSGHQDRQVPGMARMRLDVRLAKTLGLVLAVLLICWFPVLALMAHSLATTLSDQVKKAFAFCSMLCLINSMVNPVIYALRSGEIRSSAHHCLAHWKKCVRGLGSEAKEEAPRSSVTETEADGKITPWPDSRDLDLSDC

| Compound | EC50 [1] [nM] | EC50 [2] [nM] | Ki (Cannabinoid receptor 1) [nM] | Activity [3] | inhibition [4] [%] | Activity [5] | Activity [6] | Activity [7] | Activity [8] | inhibition [5] | inhibition (Rattus norvegicus) |
| --- | --- | --- | --- | --- | --- | --- | --- | --- | --- | --- | --- |
| CCOC(=O)C(C)(C)Oc1ccc(NC(=O)c2nn(-c3ccc(Cl)cc3Cl)c(-c3ccc(Cl)cc3)c2C)cc1 | – | 1480 | 109 | inactive | – | – | – | – | – | – | – |
| Cc1c(C(=O)Nc2ccc(O)cc2)nn(-c2ccc(Cl)cc2Cl)c1-c1ccc(Cl)cc1 | – | 971 | 4.6 | – | < 10 | Active | Active | Active | inactive | – | inactive |
| Cc1c(C(=O)NN2CCCCC2)nn(-c2ccc(Cl)cc2Cl)c1-c1ccc(I)cc1 | – | – | – | – | – | – | – | – | – | Active | – |

Further molecules by falling EC50 [2], results first:

| EC50 [1] [nM] | EC50 [2] [nM] | Ki (Cannabinoid receptor 1) [nM] | Activity [3] | inhibition [4] [%] | Activity [5] | Activity [6] | Activity [7] | Activity [8] | inhibition [5] | Compound | inhibition (Rattus norvegicus) |
| --- | --- | --- | --- | --- | --- | --- | --- | --- | --- | --- | --- |
| 989 | 887 | 52 | – | – | – | – | – | – | – | Cc1c(C(=O)Nc2cccc(O)c2)nn(-c2ccc(Cl)cc2Cl)c1-c1ccc(Cl)cc1 | – |
| 743 | 856 | 65 | – | < 10 | Active | Active | inactive | inactive | – | CCOC(=O)C(C)(C)Oc1cccc(NC(=O)c2nn(-c3ccc(Cl)cc3Cl)c(-c3ccc(Cl)cc3)c2C)c1 | inactive |
| 152 | 185 | – | – | – | – | – | – | – | – | CCCCCCCC/C=C\CCCCCCCC(=O)NCCO [OLEOYLETHANOLAMIDE] | – |

From ChEMBL document CHEMBL2021878, “Discovery of Potent Dual PPARα Agonists/CB1 Ligands” (ACS Med Chem Lett, 2011)
